NPY-Y1 PAM-ag: NPY-Y1 receptor potentiators or agonists, primary screen, cell-based; NPY-Y1 expressing cells, potentiator/agonist activation; activation, % at 3.6 µM; Neuropeptide Y receptor type 1 (Homo sapiens), P25929; AID 1304, 2008; 220,000 tested, 0.37% active; in the data active = activation above about 33%, passing the limit was not always enough;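 note: cells stimulated with NPY at EC10 then isoproterenol at EC100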
Target sequence (P25929 whole entry, looked up): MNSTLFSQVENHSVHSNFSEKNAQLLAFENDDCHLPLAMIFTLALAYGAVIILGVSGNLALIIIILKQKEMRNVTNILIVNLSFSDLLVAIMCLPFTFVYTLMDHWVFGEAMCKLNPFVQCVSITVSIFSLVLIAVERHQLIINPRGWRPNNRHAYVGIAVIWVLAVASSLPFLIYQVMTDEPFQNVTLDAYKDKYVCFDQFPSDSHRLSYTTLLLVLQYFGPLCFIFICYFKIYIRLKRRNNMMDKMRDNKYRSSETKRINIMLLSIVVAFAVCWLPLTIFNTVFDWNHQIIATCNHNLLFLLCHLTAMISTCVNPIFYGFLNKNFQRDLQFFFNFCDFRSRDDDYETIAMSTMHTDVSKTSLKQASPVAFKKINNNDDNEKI
Insulin prom inh: inhibitors of insulin promoter-driven GFP, primary screen, imaging, TRM-6 cells, eGFP reporter, cell count | reporter expression induced with tamoxifen | inhibition, % at 2 µM | 130,000 tested, 0.9% active | AID 1273, 2008;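 active = inhibition above the mean plus 3 SD, with well images judged a real hit on visual review, cut at about 60% in these data, passing the limit was not always enough; inconclusive = inhibition over the cutoff but images rejected on review; inactive = inhibition not above the cutoff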
NPY-Y2 antag: NPY-Y2 receptor antagonists, primary screen, cell-based. NPY-Y2 expressing cells, antagonist mode. inhibition, % at 2.7 µM. 140,000 tested, 0.99% active. AID 793, 2007; in the data active = inhibition above about 17%
Target sequence (P49146 whole entry, looked up): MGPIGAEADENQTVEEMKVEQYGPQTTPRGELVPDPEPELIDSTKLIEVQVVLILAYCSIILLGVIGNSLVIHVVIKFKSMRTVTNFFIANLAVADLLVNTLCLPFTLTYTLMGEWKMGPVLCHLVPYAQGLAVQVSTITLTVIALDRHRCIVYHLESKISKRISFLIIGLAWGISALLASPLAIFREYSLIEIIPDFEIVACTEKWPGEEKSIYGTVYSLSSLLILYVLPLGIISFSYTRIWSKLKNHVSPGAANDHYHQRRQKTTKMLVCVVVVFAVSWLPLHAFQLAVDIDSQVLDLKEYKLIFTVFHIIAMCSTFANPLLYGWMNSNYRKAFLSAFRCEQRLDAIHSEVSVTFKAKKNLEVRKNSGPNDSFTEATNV
RAM inhibit: inhibitors of the yeast RAM network, primary screen, dse1pr::URA3 reporter, 5-FOA selection; S. cerevisiae dse1pr::URA3 reporter, 5-FOA growth OD615, 2 d; analog-sensitive cbk1-as2 kinase mutant strain; inhibition, % at 50 µM; 190,000 tested, 1.8% active;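 active = inhibition above a set limit, 3 SD over mean compound inhibition, cut at about 8.4% in these data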;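 note: inhibition rescues growth on 5-FOA so higher OD means more RAM inhibition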
NPY Y1 blocker: NPY-Y1 receptor antagonists, primary screen, cell-based; HEK293-CNG Y1 cells, membrane potential fluorescence; NPY at EC95, then isoproterenol; inhibition, % at 3.6 µM; Neuropeptide Y receptor type 1 (Homo sapiens), P25929; 200,000 tested, 1% active;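 active = inhibition above the campaign mean inhibition of all tested compounds plus 3 SD, cut at about 20% in these data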
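System: HEK293 cells with Y1 receptor plus CNG channel / Probe or stimulus: NPY 25 nM then isoproterenol 1 µM plus Ro 20-1724 25 µM / Compound: one concentration, 3.6 µM, in 0.4% DMSO / Schedule: compound incubation 1 h at room temperature, readout 45 min post-stimulation / Measured by: membrane potential fluorescence / Read-out: % inhibition of NPY effect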
NPY-Y2 PAM-ag: NPY-Y2 potentiators or agonists, primary screen, cell-based; Neuropeptide Y receptor type 2 (Homo sapiens), P49146; cells expressing NPY-Y2, potentiator/agonist read-out; activation, % at 3.6 µM; 220,000 tested, 0.45% active; AID 1359, 2008; in the data active = activation above about 27%;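 note: cells stimulated with NPY near EC25 plus isoproterenol at EC100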
Numbers stand for hits; 0 = inactive; ? = inconclusive; - = not tested or not shown. An excerpt weighted towards active compounds, which were near 3.8% of everything screened.

SMILES | NPY-Y1 PAM-ag | Insulin prom inh | NPY-Y2 antag | RAM inhibit | NPY Y1 blocker | NPY-Y2 PAM-ag
Cc1cc(CC(C)C)n(-c2nc3ccccc3c(=O)n2OCc2ccccc2)n1 | 0 | 0 | 0 | 9.8 | 0 | 0
O=C(NCc1ccccc1)C1=C[C@H](C2CC2)C[C@H](OCCCCO)O1 | 0 | - | - | 0 | 0 | 0
Cc1nn(Cc2ccccc2Cl)c(C)c1C(=O)NC1=NCCS1 | 0 | 0 | 0 | 0 | 0 | 0
COc1ccc(COCC(O)CN2CCOCC2)cc1OC (centres undefined) | 54 | 0 | 0 | 0 | 0 | 79
CCS(=O)(=O)c1ccc2c(c1)N(S(C)(=O)=O)CC(C(=O)NN)O2 (centres undefined) | 0 | - | - | 0 | 0 | 0
COc1ccccc1-c1cc(C(=O)N2CCN(c3ccc(F)cc3)CC2)no1 | 0 | - | 0 | 9.4 | 0 | 0
CC(c1cccs1)N(Cc1ccco1)C(=O)Nc1ccc(Cl)c(Cl)c1 (centres undefined) | 0 | 0 | 0 | 11 | 0 | 0
COc1ccc(NC(=O)c2nc3nc(C)cc(C(F)F)n3n2)cc1OC | 0 | 71 | 0 | 0 | 0 | 0
COc1ccc(-c2cc(=O)oc3cc(OC(=O)C4CCCCC4)ccc23)cc1 | 0 | 0 | 0 | 11 | 0 | 0
O=C(Nc1nc2ccccc2n1CCN1CCCC1)c1ccc(Cl)cc1 | 0 | 0 | 0 | 0 | 0 | 0
CCOC(=O)c1c(C)[nH]c(C(=O)COC(=O)c2ccc(O)cc2O)c1C | 0 | - | - | - | - | 0
CCCCOc1ccc(C(=O)N/C(=C\c2cccc([N+](=O)[O-])c2)C(=O)OC(C)C)cc1 | 0 | - | 0 | 8.8 | 0 | 0
COCCOC(=O)c1c(NC(=O)CN2CCCc3ccccc32)sc(C(N)=O)c1C | 0 | - | 0 | 11 | 0 | 0
COc1ccc(C(=S)N2CCN(c3ccccc3Cl)CC2)cc1OC | 0 | - | - | - | - | 0
C#CCSc1nc(Cc2ccc(Cl)cc2)nc2ccccc12 | 0 | 0 | 0 | 8.6 | 0 | 0
COc1ccc(C(=O)Nc2cccc(NC(C)=O)c2)cc1OC | 0 | 0 | 0 | 0 | 0 | 0
O=C(Nc1ccccc1)N1N=C(c2ccc(F)cc2)CC1c1ccc(F)cc1 (centres undefined) | 0 | 0 | 0 | 9.6 | 0 | 0
O=C(Nc1ccc(C(=O)O)cc1)/C(=C\c1ccc2c(c1)OCO2)NC(=O)c1ccc(Br)cc1 | 0 | - | - | 11 | 0 | 0
COc1ccccc1N1CCN(C(c2ccc(F)cc2)c2nnnn2C(C)C)CC1 (centres undefined) | 0 | - | 18 | 0 | 24 | 0
O=C(Nc1ccc(C(=O)O)cc1)/C(=C\c1ccc2c(c1)OCO2)NC(=O)c1ccccc1 | 0 | 80 | - | 9.2 | 0 | 0
COc1ccc(-n2c(Cc3cccn3C)nnc2SCC(=O)Nc2ccc(Cl)cc2)cc1 | 0 | - | 0 | 0 | 0 | 0
CC(=O)N/C(=C/c1ccc2c(c1)OCO2)C(=O)Nc1ccccc1 | 0 | 0 | 0 | 0 | 0 | 0
COc1ccc(CNS(=O)(=O)c2ccc(OC)cc2)cc1 | 0 | 0 | 0 | 0 | 0 | 0
Cc1nn(-c2ccccc2)c(/N=C/c2ccccc2O)c1-c1ccccc1 | 0 | 0 | 0 | 0 | 0 | 0
CCN(CC(=O)Nc1ccc([N+](=O)[O-])cc1OC)CC(=O)NC(C)(C)C | 0 | 0 | 0 | 0 | 0 | 0
SMILES | NPY-Y1 PAM-ag | Insulin prom inh | NPY-Y2 antag | RAM inhibit | NPY Y1 blocker | NPY-Y2 PAM-ag
CC1(C)CC(=O)c2cnc(NC(=O)CSC(=S)N3CCCCC3)nc2C1 | 0 | - | - | - | - | 0
Cc1ccc2c(c1)nnn2C1CCN(C(=O)NCc2ccccc2)CC1 | 0 | 0 | - | 0 | 0 | 0
Cc1cccc(N2CC(C(=O)OCc3ccc([N+](=O)[O-])cc3)CC2=O)c1 (centres undefined) | 0 | - | - | 0 | 0 | 0
COc1ccc(/C=N/OCC(=O)N=Nc2c(O)[nH]c3ccc(Br)cc23)cc1 | 0 | 80 | - | 0 | 0 | 0
Cc1[nH]n(-c2ccccc2)c(=O)c1C(=O)c1ccc([N+](=O)[O-])cc1 | 0 | 0 | - | 0 | 0 | 0
CCCCn1c(=N)n(CC(O)COc2ccc(C)cc2)c2ccccc21 (centres undefined) | 0 | - | 47 | 0 | 61 | 0
N#CCCN1CCCc2cc(N=Nc3ccc(C(F)(F)F)cc3)ccc21 | 73 | - | - | - | - | 54
CCOC(=O)N(NC(=O)C(O)(CC(C)C)CC(C)C)c1ccccc1 | 0 | 0 | 0 | 0 | 0 | 0
O=[N+]([O-])c1ccc(OCC2CC(c3ccccc3)=NO2)cc1 (centres undefined) | 0 | - | - | - | - | 0
CSCCC(NC(=O)COc1cccc2ccccc12)C(=O)O (centres undefined) | 0 | - | - | - | - | 0
Cc1ccc(C)c(SCC(=O)OC/C(O)=C(\C#N)c2nc3ccccc3[nH]2)c1 | 0 | 0 | - | 8.5 | 0 | 0
COc1ccc(CC(=O)N2CCN(C(=O)Cc3ccc(OC)cc3)CC2)cc1 | 0 | 0 | 0 | 0 | 0 | 0
COc1ccc(C)cc1-n1c(=O)c2ccccc2c2ccccc2c1=O | 0 | 0 | - | 0 | 0 | 0
CC1CC(C)(C)NC(=S)N1CC(=O)N1CCN(Cc2ccc3c(c2)OCO3)CC1 (centres undefined) | 0 | - | - | 0 | 0 | 0
COC(=O)c1ccc(OC(=O)CCN2c3ccccc3Sc3ccccc32)cc1 | 0 | - | 0 | 11 | 0 | 0
CC(=O)c1cccc(NC(=S)NC(=O)CC(C)C)c1 | 0 | 0 | 0 | 0 | 0 | 0
COc1ccc([N+](=O)[O-])cc1NC(=O)N(C)Cc1ccco1 | 0 | - | - | - | - | 0
Cc1csc(=N)n1-c1ccc(Cl)cc1 | 0 | 91 | 0 | 0 | 0 | 0
O=C(Nc1cccc(Cl)c1)c1cc(S(=O)(=O)NCCc2ccc(Cl)cc2)ccc1F | 0 | - | 0 | 10 | 0 | 0
Cc1nnc(SC(C)C(=O)Nc2ncc(Cl)cc2Cl)n1Cc1ccccc1 (centres undefined) | 0 | 0 | 0 | 0 | 0 | 0
CCCCC/C(=N\NC(=O)Nc1ccccc1)c1ccccc1 | 0 | 0 | - | 9.5 | 0 | 0
O=C(c1ccc(CN2CCc3ccccc3C2)cc1)N1CCN(c2ccc(F)cc2)CC1 | 0 | 0 | 0 | - | 0 | 0
CCc1c(C)[nH]c2ccc(C)cc2c1=O | 0 | 77.4 | 0 | 0 | 0 | 0
Cn1c(=O)c(/C=C/c2ccccc2)nc2ccccc21 | 0 | 0 | 0 | 0 | 0 | 0
CC[C@@H](Nc1ncnc2c1oc1ccccc12)C(=O)O | 0 | - | - | - | - | 0
SMILES | NPY-Y1 PAM-ag | Insulin prom inh | NPY-Y2 antag | RAM inhibit | NPY Y1 blocker | NPY-Y2 PAM-ag
CCN(CC)C(C)C(=O)Nc1c2c(cc3c1CCC3)CCC2 (centres undefined) | 0 | 0 | 0 | 0 | 0 | 0
CCOC(=O)c1ccc(-n2[nH]c(-c3ccccc3)cc2=O)cc1 | 0 | 0 | 0 | 9.6 | 0 | 0
CCOc1cc(-n2ncc(C#N)c2N)nc(SC)n1 | 0 | 0 | 0 | 0 | 0 | 0
CN(C)S(=O)(=O)c1ccc(N2CCCC2)c(C(=O)Nc2nc(-c3cc(F)ccc3F)cs2)c1 | 0 | 0 | 0 | 9.2 | 0 | 0
O=C(CCc1nnc(CCCCc2ccccc2)o1)N1CCCCC1CCO (centres undefined) | 0 | - | - | - | - | 0
CCCCn1c(=N)n(CC(O)COc2ccccc2)c2ccccc21 (centres undefined) | 0 | - | 26 | 0 | 34 | 0
